Results on 1 molecule are retold here after ChEMBL document CHEMBL4680221, “Discovery of pyrazole derivatives as cellular active inhibitors of histone lysine specific demethylase 5B (KDM5B/JARID1B)” (Eur J Med Chem, 2020).

The source made the active and inactive calls. No cut-off for these calls is given here. Where only a bound is given, the exact number is not on record here.

The target in series [1] is T1, Lysine-specific demethylase 5C (Homo sapiens, UniProt P41229). Briefly: Inhibition of KDM5C (unknown origin) at 0.25 uM relative to control.
A short description of series [2]: Cytotoxicity against human GES1 cells assessed as reduction in cell proliferation at 100 uM by MTS assay relative to control. The class given is cell-based. The settings on record: read-out: Activity. Summed up:
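Normal human gastric epithelial GES-1 cells, seeded at 3×10^3 cells per well and exposed to 100 μM. Antiproliferation rate was read by MTS assay.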
A general note: Tetrazolium assays rely on reduction of a dye to a coloured formazan, in cell work by metabolically active cells.

In series [3] the test system is MKN-45. Description: Inhibition of colony formation in human MKN-45 cells measured after 10 days by crystal violet staining based microscopic analysis. In kind it is functional, cell-based. The settings on record: time 10.0 day. Summed up: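 1000 MKN45 cells were seeded in 6-well plates and treated. The medium was then replaced and cells were cultured another 10 days. Colonies were fixed with cold methanol, stained with crystal violet and photographed under a microscope.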

The target of series [4] is T2, Lysine-specific demethylase 5B (Homo sapiens, UniProt Q9UGL1). Briefly: Inhibition of KDM5B in human MKN-45 cells assessed as protein stabilization measured after 1 hr by cellular thermal shift assay. In kind it is cell-based. In short, it runs like this: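 MKN45 cells (5×10^5) were treated with compound or DMSO for 1 h, washed in PBS and resuspended in PBS with protease inhibitors. Cells were heated at 46 °C for 3 min, then freeze-thawed three times in liquid nitrogen. KDM5B in the supernatant was measured by western blot with GAPDH control. Repeated three times.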

Series [5] deals with T2, Lysine-specific demethylase 5B. Description: Inhibition of KDM5B in human MKN-45 cells assessed as increase in H3K4me2 accumulation at 0.5 to 20 uM measured after 5 days by Western blot analysis. In kind it is cell-based. The settings on record: dose 0.5-20 µM, time 5.0 day. In short, it runs like this:
(§1)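 MKN45 cells were treated for 5 days and lysed in RIPA buffer. About 30 µg protein was run on 10% SDS-PAGE and transferred to 0.2 µm nitrocellulose, then blocked with 5% milk in PBS for 2 h. Blots were probed for histone methylation marks with histone 3 as loading control and detected by ECL.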

For series [6], the target named is T3, Lysine-specific demethylase 5A (Homo sapiens, UniProt P29375). Briefly: Inhibition of KDM5A (unknown origin) at 0.01 uM relative to control.
Series [7] deals with MKN-45. Briefly: Inhibition of KDM4 in human MKN-45 cells assessed as increase in H3K9me3 accumulation at 0.5 to 20 uM measured after 5 days by Western blot analysis. In kind it is cell-based. The settings on record: dose 0.5-20 µM, time 5.0 day. Summed up:
as §1
(In general: In western blotting, separated proteins are transferred to a membrane and probed.)

Series [8] addresses T4, Lysine-specific demethylase 4A (Homo sapiens, UniProt O75164).
T4 sequence (O75164 whole entry): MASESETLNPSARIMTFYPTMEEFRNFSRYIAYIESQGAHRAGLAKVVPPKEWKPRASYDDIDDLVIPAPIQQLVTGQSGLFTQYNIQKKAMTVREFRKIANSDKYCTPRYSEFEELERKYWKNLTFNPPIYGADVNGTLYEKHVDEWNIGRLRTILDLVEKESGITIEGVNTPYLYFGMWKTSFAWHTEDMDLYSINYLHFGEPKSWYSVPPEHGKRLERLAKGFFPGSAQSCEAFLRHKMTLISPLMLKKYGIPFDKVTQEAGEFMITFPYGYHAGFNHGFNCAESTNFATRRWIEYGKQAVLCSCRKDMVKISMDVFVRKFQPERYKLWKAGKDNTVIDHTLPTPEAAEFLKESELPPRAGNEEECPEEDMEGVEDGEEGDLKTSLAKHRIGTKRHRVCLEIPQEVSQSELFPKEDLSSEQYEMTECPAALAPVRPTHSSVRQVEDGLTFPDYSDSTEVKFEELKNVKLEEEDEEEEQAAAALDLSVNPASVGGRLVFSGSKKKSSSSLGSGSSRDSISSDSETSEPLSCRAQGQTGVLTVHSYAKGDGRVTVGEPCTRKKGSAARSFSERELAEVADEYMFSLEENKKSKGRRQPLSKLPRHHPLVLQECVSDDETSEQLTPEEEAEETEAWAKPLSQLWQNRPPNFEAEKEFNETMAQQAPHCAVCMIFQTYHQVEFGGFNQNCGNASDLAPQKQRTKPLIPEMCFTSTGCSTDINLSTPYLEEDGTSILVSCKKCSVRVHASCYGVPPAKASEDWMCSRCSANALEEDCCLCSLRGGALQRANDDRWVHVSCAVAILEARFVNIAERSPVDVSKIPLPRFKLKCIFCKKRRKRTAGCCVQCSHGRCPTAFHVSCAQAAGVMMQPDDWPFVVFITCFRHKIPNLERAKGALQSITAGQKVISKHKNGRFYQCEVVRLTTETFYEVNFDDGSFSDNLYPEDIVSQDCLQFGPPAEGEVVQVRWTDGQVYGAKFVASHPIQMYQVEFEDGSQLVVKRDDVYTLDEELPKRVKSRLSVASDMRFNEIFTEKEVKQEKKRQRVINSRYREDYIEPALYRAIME
Description: Inhibition of KDM4A (unknown origin).

Series [9] has as its target T1, Lysine-specific demethylase 5C. Briefly: Inhibition of KDM5C (unknown origin) at 0.01 uM relative to control.
Series [10] concerns MKN-45. Description: Inhibition of KDM6 in human MKN-45 cells assessed as increase in H3K27me2 accumulation at 0.5 to 20 uM measured after 5 days by Western blot analysis. Conditions: dose 0.5-20 µM, time 5.0 day. The class given is cell-based. In short, it runs like this: as §1
Series [11] has as its target Lysine-specific demethylase 6B (Homo sapiens, UniProt O15054). Briefly: Inhibition of KDM6B (unknown origin) at 0.01 uM relative to control.
The test system of series [12] is MKN-45. Description: Inhibition of KDM4 in human MKN-45 cells assessed as increase in H3K9me2 accumulation at 0.5 to 20 uM measured after 5 days by Western blot analysis. In kind it is cell-based. The settings on record: dose 0.5-20 µM, time 5.0 day. Summed up: as §1
Series [13] concerns the target T5, Lysine-specific demethylase 4A (Homo sapiens) (UniProt O75164).
T5 sequence (whole entry): T4 sequence (O75164 whole entry)
Description: Inhibition of KDM4A (unknown origin) at 0.25 uM relative to control.

The target of series [14] is T3, Lysine-specific demethylase 5A. Briefly: Inhibition of KDM5A (unknown origin) at 0.25 uM relative to control.
For series [15], the target named is T2, Lysine-specific demethylase 5B. Briefly: Inhibition of recombinant human N-terminal FLAG-tagged KDM5B expressed in Sf9 insect cells at 10 uM using biotin-H3K4me as substrate by ALPHA relative to control. Summed up:
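ALPHA demethylase assay. Recombinant KDM5B (4 nM) was preincubated with compound, then biotin-H3K4me3 peptide (64 nM) was added. Buffer: 10 μM α-KG, 100 μM ascorbate, 50 μM (NH4)2Fe(SO4)2, 50 mM HEPES pH 7.5, 0.01% Tween 20, 0.1% BSA. Read-out used streptavidin donor and H3K4me1-2 antibody acceptor beads. Data were normalized to blank control and IC50 fitted.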

The subject of series [16] is MKN-45. Briefly: Antiproliferative activity against human MKN-45 cells assessed as reduction in cell proliferation measured after 4 days by MTS assay. The class given is functional, cell-based. The settings on record: MKN-45, 96 h. In short, it runs like this:
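MKN45 cells were seeded at 3×10^3 cells per well and treated for 4 or 6 days, as indicated. Proliferation was read by MTS assay and IC50 derived. Three independent experiments, mean ± SD.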

T2 sequence (Q9UGL1 whole entry): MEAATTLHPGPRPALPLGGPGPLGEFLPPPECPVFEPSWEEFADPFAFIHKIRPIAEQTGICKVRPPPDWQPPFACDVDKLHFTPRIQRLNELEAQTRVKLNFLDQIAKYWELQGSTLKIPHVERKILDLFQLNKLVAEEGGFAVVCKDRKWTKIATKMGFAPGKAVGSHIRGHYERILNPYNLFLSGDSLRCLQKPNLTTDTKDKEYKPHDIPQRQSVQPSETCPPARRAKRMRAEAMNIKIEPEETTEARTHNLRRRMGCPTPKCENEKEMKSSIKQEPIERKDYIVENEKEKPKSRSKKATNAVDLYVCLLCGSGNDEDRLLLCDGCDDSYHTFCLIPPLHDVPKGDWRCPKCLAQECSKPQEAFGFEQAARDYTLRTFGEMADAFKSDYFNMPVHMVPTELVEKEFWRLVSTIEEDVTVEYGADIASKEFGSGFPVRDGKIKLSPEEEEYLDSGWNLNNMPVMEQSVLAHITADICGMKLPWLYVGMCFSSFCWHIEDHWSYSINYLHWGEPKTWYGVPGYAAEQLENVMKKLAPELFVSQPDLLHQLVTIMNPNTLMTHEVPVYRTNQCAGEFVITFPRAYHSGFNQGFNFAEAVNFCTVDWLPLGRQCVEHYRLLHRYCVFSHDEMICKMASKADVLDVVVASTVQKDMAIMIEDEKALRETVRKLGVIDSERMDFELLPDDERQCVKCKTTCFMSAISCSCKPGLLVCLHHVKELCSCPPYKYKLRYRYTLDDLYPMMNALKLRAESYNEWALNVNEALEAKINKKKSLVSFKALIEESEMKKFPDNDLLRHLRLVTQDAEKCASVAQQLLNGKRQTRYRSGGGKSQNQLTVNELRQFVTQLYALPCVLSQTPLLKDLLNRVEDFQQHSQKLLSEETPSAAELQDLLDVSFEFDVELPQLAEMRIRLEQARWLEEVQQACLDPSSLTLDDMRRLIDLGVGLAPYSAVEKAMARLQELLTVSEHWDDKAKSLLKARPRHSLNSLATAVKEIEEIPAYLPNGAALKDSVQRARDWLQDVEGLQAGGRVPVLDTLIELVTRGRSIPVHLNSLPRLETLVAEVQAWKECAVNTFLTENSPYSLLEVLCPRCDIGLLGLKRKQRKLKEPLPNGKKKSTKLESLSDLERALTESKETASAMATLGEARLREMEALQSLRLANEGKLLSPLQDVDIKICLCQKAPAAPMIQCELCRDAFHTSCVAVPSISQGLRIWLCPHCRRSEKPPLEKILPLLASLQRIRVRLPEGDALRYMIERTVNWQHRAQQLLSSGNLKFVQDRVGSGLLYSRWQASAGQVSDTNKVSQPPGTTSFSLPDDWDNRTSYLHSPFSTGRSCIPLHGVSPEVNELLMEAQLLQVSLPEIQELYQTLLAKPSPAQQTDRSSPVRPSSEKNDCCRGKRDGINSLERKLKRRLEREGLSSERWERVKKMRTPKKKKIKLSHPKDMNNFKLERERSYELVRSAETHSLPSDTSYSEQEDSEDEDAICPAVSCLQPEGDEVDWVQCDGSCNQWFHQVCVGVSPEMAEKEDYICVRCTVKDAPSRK
T3 sequence (P29375 whole entry): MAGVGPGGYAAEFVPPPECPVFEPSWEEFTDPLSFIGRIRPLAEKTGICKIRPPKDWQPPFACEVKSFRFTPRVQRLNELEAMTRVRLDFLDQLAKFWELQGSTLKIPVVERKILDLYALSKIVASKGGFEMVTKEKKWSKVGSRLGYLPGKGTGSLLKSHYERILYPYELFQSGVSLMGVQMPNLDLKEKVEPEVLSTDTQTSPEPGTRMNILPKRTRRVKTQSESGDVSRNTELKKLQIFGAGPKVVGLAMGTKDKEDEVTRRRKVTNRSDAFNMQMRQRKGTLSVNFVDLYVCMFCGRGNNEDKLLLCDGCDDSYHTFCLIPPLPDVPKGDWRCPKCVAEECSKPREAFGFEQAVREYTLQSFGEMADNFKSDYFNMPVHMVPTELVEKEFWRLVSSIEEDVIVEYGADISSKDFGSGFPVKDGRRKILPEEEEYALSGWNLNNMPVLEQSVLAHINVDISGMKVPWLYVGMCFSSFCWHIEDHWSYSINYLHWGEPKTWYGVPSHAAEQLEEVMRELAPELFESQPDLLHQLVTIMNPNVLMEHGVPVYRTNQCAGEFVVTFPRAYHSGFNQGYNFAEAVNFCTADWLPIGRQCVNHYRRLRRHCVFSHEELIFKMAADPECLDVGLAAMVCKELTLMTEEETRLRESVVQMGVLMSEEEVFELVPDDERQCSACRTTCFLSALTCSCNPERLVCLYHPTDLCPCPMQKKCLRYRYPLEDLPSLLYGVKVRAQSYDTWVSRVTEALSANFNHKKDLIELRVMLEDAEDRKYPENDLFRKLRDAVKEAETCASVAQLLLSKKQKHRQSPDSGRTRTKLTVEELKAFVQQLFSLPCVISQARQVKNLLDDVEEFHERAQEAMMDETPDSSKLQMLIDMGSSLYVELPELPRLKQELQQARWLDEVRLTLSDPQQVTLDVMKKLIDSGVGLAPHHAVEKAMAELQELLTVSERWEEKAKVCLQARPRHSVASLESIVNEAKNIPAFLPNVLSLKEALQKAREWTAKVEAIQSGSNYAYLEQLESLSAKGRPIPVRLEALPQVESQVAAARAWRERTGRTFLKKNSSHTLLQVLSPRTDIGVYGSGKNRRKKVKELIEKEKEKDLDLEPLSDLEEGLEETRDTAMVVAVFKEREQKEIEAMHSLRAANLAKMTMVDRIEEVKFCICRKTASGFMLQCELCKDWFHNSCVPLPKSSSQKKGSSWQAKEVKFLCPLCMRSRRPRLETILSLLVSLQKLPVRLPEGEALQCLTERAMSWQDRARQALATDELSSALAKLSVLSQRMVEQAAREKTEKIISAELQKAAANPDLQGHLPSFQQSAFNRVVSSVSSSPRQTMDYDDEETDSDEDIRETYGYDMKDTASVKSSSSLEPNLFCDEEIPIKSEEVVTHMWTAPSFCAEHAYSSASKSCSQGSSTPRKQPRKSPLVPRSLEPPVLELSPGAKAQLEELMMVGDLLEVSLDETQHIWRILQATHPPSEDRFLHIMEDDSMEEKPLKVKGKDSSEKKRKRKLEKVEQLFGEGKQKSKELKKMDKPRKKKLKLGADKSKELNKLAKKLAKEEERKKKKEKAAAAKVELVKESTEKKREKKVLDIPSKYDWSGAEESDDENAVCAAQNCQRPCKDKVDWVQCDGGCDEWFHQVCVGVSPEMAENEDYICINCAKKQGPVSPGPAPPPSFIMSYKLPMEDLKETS
T1 sequence (P41229 whole entry): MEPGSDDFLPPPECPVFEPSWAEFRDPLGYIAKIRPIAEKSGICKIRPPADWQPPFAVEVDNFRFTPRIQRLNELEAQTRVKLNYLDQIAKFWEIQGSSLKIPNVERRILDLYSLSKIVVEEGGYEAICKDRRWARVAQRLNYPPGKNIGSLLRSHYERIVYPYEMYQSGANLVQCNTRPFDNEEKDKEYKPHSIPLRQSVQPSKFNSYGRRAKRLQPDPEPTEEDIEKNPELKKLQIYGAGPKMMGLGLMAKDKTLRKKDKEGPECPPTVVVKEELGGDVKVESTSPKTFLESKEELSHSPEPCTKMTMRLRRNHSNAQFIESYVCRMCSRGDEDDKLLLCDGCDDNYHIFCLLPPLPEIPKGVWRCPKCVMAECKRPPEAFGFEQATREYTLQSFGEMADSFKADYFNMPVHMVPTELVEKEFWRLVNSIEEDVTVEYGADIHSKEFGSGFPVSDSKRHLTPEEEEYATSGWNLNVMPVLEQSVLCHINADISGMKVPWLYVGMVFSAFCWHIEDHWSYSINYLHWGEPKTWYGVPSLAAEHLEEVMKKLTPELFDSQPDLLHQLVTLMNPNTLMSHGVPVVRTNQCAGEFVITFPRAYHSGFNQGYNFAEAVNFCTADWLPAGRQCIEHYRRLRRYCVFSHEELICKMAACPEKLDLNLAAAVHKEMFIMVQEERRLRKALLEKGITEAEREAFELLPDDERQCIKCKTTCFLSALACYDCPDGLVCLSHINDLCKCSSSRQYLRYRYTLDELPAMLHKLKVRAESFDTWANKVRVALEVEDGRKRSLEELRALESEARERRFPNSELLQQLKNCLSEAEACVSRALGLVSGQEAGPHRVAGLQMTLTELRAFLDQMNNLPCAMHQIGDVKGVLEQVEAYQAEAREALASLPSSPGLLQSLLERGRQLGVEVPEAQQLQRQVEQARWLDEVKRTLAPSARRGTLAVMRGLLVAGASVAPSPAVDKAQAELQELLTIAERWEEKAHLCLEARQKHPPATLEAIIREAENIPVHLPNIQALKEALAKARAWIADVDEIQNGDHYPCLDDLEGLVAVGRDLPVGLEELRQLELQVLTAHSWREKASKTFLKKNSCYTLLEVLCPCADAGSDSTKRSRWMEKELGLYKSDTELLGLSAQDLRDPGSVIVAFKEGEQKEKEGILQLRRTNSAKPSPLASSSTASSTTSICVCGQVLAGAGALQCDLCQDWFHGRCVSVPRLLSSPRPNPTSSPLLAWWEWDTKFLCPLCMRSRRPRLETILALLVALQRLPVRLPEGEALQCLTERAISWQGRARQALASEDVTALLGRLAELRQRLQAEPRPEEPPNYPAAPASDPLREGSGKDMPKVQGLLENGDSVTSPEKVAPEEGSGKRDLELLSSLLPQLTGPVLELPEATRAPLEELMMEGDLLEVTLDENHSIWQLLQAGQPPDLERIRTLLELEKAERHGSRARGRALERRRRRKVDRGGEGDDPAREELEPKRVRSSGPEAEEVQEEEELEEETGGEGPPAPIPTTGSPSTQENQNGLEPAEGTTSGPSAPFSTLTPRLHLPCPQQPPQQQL

Take `COc1ccc(-n2cc(C(=O)NCC(C)(C)N3CCOCC3)c(-c3ccccc3)n2)cc1`: the inhibition in series [1] was 62.1%; in series [4], “Dose-dependent effect”; in [6], 20.1%; in series [9] it was 16.4%; in [11] it was 3.57%; in series [13] it was 29.4%. Also, the inhibition in [14] turned out to be 62.4%; in series [15], 95.8%. Moreover, the inhibition at 100 µM in series [2] is below 10%. Moreover, the inhibition entry (with MKN-45 [3]; in [5]) was “Active” each time. Further, the inhibition entry in the series with MKN-45 [7], in the series with MKN-45 [10] and with MKN-45 [12] was “inactive” in each case. Besides, the IC50 (as a rule, the concentration that inhibits the measured activity by half) in series [8] came out at 0.954 µM; in the series on MKN-45 [16], 26.7 µM.
